Data set [1] concerns Hepatitis B virus subtype adw2. Nature of the data set: Antiviral activity against Hepatitis B virus subtype adw2 infected in human HuH7 cells assessed as inhibition of viral DNA replication at 10 uM after 2 days by RT-PCR method. It counts as functional, cell-based. The gist of the method:
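Huh7 cells transfected with pHBV1.2, a plasmid carrying 1.2-fold of the HBV adw2 genome, for 2 days, then treated for another 2 days. Secreted viral particles were isolated from the culture medium and extracellular HBV DNA quantified by real-time PCR against untreated or vehicle controls; n = 3.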

Data set [2] can be described thus: Antiviral activity against Hepatitis B virus subtype adw2 infected in human HepG2.2.15 cells assessed as inhibition of HBeAg secretion by EIA.
Data set [3] in a line: Antiviral activity against Hepatitis B virus in human HepG2.2.15 cells assessed as inhibition of HBsAg secretion by EIA.
Data set [4] in a line: Antiviral activity against Hepatitis B virus subtype adw2 in human HepG2.2.15 cells assessed as inhibition of viral DNA replication by RT-PCR method.
In data set [5] the test system is Hepatitis B virus subtype adw2. The experiment in a line: Antiviral activity against Hepatitis B virus subtype adw2 infected in human HepG2.2.15 cells assessed as inhibition of HBsAg secretion by EIA.
Data set [6] deals with Hepatitis B virus subtype adw2. The experiment in a line: (§1) Antiviral activity against Hepatitis B virus subtype adw2 infected in human HuH7 cells assessed as inhibition of viral DNA replication by RT-PCR method. Type of data set: functional, cell-based.
Data set [7] has as its system Hepatitis B virus subtype adw2. The experiment in a line: Antiviral activity against Hepatitis B virus subtype adw2 infected in human HepG2.2.15 cells assessed as inhibition of HBeAg secretion by EIA.
Data set [8] can be described thus: Cytotoxicity against human HepG2.2.15 cells assessed as reduction in cell viability after 3 days by MTS assay. The following applies: read-out: TC50. Background: Tetrazolium assays rely on reduction of a dye to a coloured formazan, in cell work by metabolically active cells.
Data set [9] is described as follows: Selectivity index, ratio of TC50 for human HepG2.2.15 cells to IC50 for Hepatitis B virus subtype adw2 infected in human HuH7 cells assessed as inhibition of viral DNA replication.
Data set [10] in a line: as §1. Type of data set: functional, cell-based. The following applies: Huh-7.
The nature of data set [11]: Selectivity index, ratio of TC50 for human HepG2.2.15 cells to IC50 for Hepatitis B virus subtype adw2 infected in human HuH7 cells assessed as inhibition of HBsAg secretion.
Data set [12] is described as follows: Selectivity index, ratio of TC50 for human HepG2.2.15 cells to IC50 for Hepatitis B virus subtype adw2 infected in human HepG2.2.15 cells assessed as inhibition of HBeAg secretion.
Data set [13] in a line: Antiviral activity against Hepatitis B virus in human HepG2.2.15 cells assessed as inhibition of viral DNA replication by RT-PCR method.
A short description of data set [14]: Antiviral activity against Hepatitis B virus subtype adw2 infected in human HuH7 cells assessed as inhibition of HBsAg secretion by EIA. It counts as functional, cell-based. To be noted: Huh-7.
Data set [15] in a line: Antiviral activity against Hepatitis B virus subtype adw2 infected in human HuH7 cells assessed as reduction in HBcAg level at 5 ug/ml after 2 days by immunoblot method relative to control. Type of data set: functional. A digest of the protocol:
(§2)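 Huh7 cells were transfected with pHBV1.2 (1.2-fold HBV adw2 genome) for 2 days, then exposed to 2.5, 5 or 10 μg/mL for another 2 days. Whole-cell protein was extracted with protease inhibitors. SHBs, HBcAg and HBx were detected by immunoblot, with α-tubulin for comparison.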
Background: In western blotting, separated proteins are transferred to a membrane and probed.

Data set [16] can be described thus: Antiviral activity against Hepatitis B virus subtype adw2 infected in human HuH7 cells assessed as reduction in HBx level at 5 ug/ml after 2 days by immunoblot method relative to control. It counts as functional. The gist of the method: as §2

The source made the active and inactive calls. No cut-off for these calls is given here.

Here are results for 30 molecules from ChEMBL document CHEMBL3997773, “Synthesis of C-4-Substituted Steviol Derivatives and Their Inhibitory Effects against Hepatitis B Virus” (J Nat Prod, 2016).

In general, IC50 refers to the concentration needed to halve the response being measured.

With `COc1ccc(C[C@H]2NC[C@H](O)[C@H]2OC(C)=O)cc1`, the inhibition entry in data set [1] is “inactive”.

As for `C=C1C[C@@]23CC[C@H]4[C@@](C)(CCC[C@@]4(C)NC(=O)Nc4ccc(OC)c(OC)c4)[C@@H]2CC[C@]1(O)C3`, the IC50 in [2] was 7.7 to 13.6 µM; in [3], 11.7 to 14 µM; in [4] it was 14.3 µM.

For `C=C1C[C@@]23CC[C@H]4[C@@](C)(CCC[C@@]4(C)NC(=O)CCCC)[C@@H]2CC[C@]1(O)C3`, the inhibition entry in [5], in [6] and in [7] was “Active” throughout.

Take `C=C1C[C@@]23CC[C@H]4[C@@](C)(CCC[C@@]4(C)N=C=O)[C@@H]2CC[C@]1(O)C3`: the CC50 at 72 h in [8] worked out at 337 µM. Moreover, the selectivity ratio in [9] is 11.2; in data set [11] it was 17.6; in [12] it was 11.8. Moreover, the IC50 was 30 µM in [10], 28.5 µM in data set [2] and 19.1 µM in [3].

Regarding `C=C1C[C@@]23CC[C@H]4[C@@](C)(CCC[C@@]4(C)NC(=O)Nc4ccc(F)cc4)[C@@H]2CC[C@]1(O)C3`, the inhibition entry in [5] and in [7] was “Active” each time.

As for `C=C1C[C@@]23CC[C@H]4[C@@](C)(CCC[C@@]4(C)NC(=O)c4ccc(Br)cc4)[C@@H]2CC[C@]1(O)C3`, the inhibition result in data set [5], in data set [6] and in data set [7] was “Active” in each case.

Turning to `C=C1C[C@@]23CC[C@H]4[C@@](C)(CCC[C@@]4(C)NC(=O)CCCCC)[C@@H]2CC[C@]1(O)C3`, the inhibition result in [5], in data set [6] and in data set [7] was “Active” in each case.

Take `C=C1C[C@@]23CC[C@H]4[C@@](C)(CCC[C@@]4(C)NC(=O)CC)[C@@H]2CC[C@]1(O)C3`: the inhibition result in [5] and in [7] was “Active” each time.

For `C=C1C[C@@]23CC[C@H]4[C@@](C)(CCC[C@@]4(C)NC(=O)c4ccc(OCC)cc4)[C@@H]2CC[C@]1(O)C3`, the IC50 in data set [13] came out at 4 µM; in data set [14], 2.7 µM; in data set [2], 3.4 µM. Moreover, the CC50 at 72 h in data set [8] amounted to 56.3 µM. For the same molecule, the selectivity ratio was 14.1 in data set [9], 20.9 in [11] and 16.6 in data set [12].

As for `C=C1C[C@@]23CC[C@H]4[C@@](C)(CCC[C@@]4(C)C(=O)O)[C@@H]2CC[C@]1(O)C3` [STEVIOL], the IC50 amounted to 20.8 µM in data set [14], 19.9 µM in data set [10] and 16.6 µM in [2]. The CC50 at 72 h in data set [8] stood at 474 µM. Moreover, the figures for the selectivity ratio in [9], in [11] and in data set [12] were 23.8, 22.8 and 28.6, respectively.

As for `C=C1C[C@@]23CC[C@H]4[C@@](C)(CCC[C@@]4(C)NC(=O)c4cccs4)[C@@H]2CC[C@]1(O)C3`, the inhibition entry in data set [5], in [6] and in data set [7] was “Active” each time.

Consider `C=C1C[C@@]23CC[C@H]4[C@@](C)(CCC[C@@]4(C)NC(=O)Nc4ccc(C)cc4)[C@@H]2CC[C@]1(O)C3`, for which the IC50 in data set [3] was found to be 59.6 µM.

For `C=C1C[C@@]23CC[C@H]4[C@@](C)(CCC[C@@]4(C)NC(=O)Nc4ccc(OC)cc4)[C@@H]2CC[C@]1(O)C3`, the IC50 was 7.7 to 13.6 µM in data set [2], 11.7 to 14 µM in [3] and 14.7 µM in data set [4].

On to `C=C1C[C@@]23CC[C@H]4[C@@](C)(CCC[C@@]4(C)NC(=O)c4ccc(C)cc4)[C@@H]2CC[C@]1(O)C3`, for which the inhibition entry in data set [5], in data set [6] and in data set [7] was “Active” each time.

Regarding `C=C1C[C@@]23CC[C@H]4[C@@](C)(CCC[C@@]4(C)NC(=O)Nc4cc(OC)c(OC)c(OC)c4)[C@@H]2CC[C@]1(O)C3`, the IC50 in data set [2] is 7.7 to 13.6 µM; in [3], 11.7 to 14 µM; in data set [4], 6.3 µM.

Regarding `C=C1C[C@@]23CC[C@H]4[C@@](C)(CCC[C@@]4(C)NC(=O)Nc4ccc(Br)cc4)[C@@H]2CC[C@]1(O)C3`, the inhibition result in data set [5] and in [7] was “Active” throughout.

Regarding `C=C1C[C@@]23CC[C@H]4[C@@](C)(CCC[C@@]4(C)NC(=O)c4ccc(OC)cc4)[C@@H]2CC[C@]1(O)C3`, the inhibition entry in [5], in [6] and in data set [7] was “Active” in each case.

Consider `C=C1C[C@@]23CC[C@H]4[C@@](C)(CCC[C@@]4(C)NC(=O)c4ccc(I)cc4)[C@@H]2CC[C@]1(O)C3`, for which the values for the IC50 in [13], in data set [2] and in data set [3] were 21.9 µM, 23.9 µM and 14.2 µM, respectively. Besides, in data set [8], the CC50 at 72 h is 413 µM. Further, the figures for the selectivity ratio in data set [9], in [11] and in [12] were 18.8, 29.1 and 17.3, respectively.

In the case of `C=C1C[C@@]23CC[C@H]4[C@@](C)(CCC[C@@]4(C)NC(=O)c4ccccc4)[C@@H]2CC[C@]1(O)C3`, the inhibition result in data set [5], in data set [6] and in [7] was “Active” throughout.

As for `Nc1ccn([C@@H]2CS[C@H](CO)O2)c(=O)n1` [LAMIVUDINE], in data set [13], the IC50 is 108 µM. For the same molecule, the figures for the “fold change (FC)” value in [15] and in data set [16] were 0.21 and 0.17, respectively. Moreover, in data set [8], the CC50 at 72 h worked out at 2360 µM. In addition, the selectivity ratio in [9] was 22.

As for `C=C1C[C@@]23CC[C@H]4[C@@](C)(CCC[C@@]4(C)NC(=O)c4ccc(F)cc4)[C@@H]2CC[C@]1(O)C3`, the inhibition result in [5], in [6] and in data set [7] was “Active” in each case.

For `C=C1C[C@@]23CC[C@H]4[C@@](C)(CCC[C@@]4(C)NC(=O)c4ccc(C#N)cc4)[C@@H]2CC[C@]1(O)C3`, the IC50 in [13] was found to be 9 µM; in data set [14], 8.3 µM; in data set [2], 13.6 µM. For the same molecule, the CC50 at 72 h in [8] was found to be 125 µM. In addition, the selectivity ratio in data set [9] stood at 13.9; in [11], 15.1; in data set [12], 9.2.

For `C=C1C[C@@]23CC[C@H]4[C@@](C)(CCC[C@@]4(C)N)[C@@H]2CC[C@]1(O)C3`, the values for the IC50 in data set [13], in data set [2] and in data set [3] were 35.8 µM, 31.2 µM and 30.7 µM, respectively. Moreover, the CC50 at 72 h in data set [8] is 169 µM. The figures for the selectivity ratio in data set [9], in data set [11] and in data set [12] were 4.7, 5.5 and 5.4, respectively.

Take `C=C1C[C@@]23CC[C@H]4[C@@](C)(CCC[C@@]4(C)NC(C)=O)[C@@H]2CC[C@]1(O)C3`: the inhibition result in data set [5], in data set [6] and in [7] was “Active” throughout.

`C=C1C[C@@]23CC[C@H]4[C@@](C)(CCC[C@@]4(C)NC(=O)c4ccc(Cl)cc4)[C@@H]2CC[C@]1(O)C3`: the inhibition entry in [5], in data set [6] and in [7] was “Active” in each case.

With `O=c1[nH]cc(F)c(=O)[nH]1` [FLUOROURACIL], the CC50 at 72 h in [8] turned out to be 228 µM.

As for `C=C1C[C@@]23CC[C@H]4[C@@](C)(CCC[C@@]4(C)NC(=O)CCC)[C@@H]2CC[C@]1(O)C3`, the inhibition result in data set [5] and in data set [7] was “Active” in each case.

Regarding `C=C1C[C@@]23CC[C@H]4[C@@](C)(CCC[C@@]4(C)NC(=O)Nc4ccc(Cl)cc4)[C@@H]2CC[C@]1(O)C3`, the IC50 in [14] turned out to be 8 µM; in data set [2], 5 µM; in data set [4] it was 4.5 µM. In [9], the selectivity ratio amounted to 6.6.

For the molecule `C=C1C[C@@]23CC[C@H]4[C@@](C)(CCC[C@@]4(C)NC(=O)Nc4ccccc4)[C@@H]2CC[C@]1(O)C3`, the IC50 in [14] amounted to 33.5 µM.

On to `C=C1C[C@@]23CC[C@H]4[C@@](C)(CCC[C@@]4(C)NC(=O)c4ccc(CC)cc4)[C@@H]2CC[C@]1(O)C3`, for which the inhibition entry in data set [5], in data set [6] and in [7] was “Active” throughout.
